# Many of the other results were omitted from the sample, so hits are more common in it than they were.
# CHOP UPR activ – apoptotic UPR (CHOP) activation; CHO-CHOP luciferase reporter, luminescence; percent of tunicamycin response over DMSO baseline; AID 449763; 0.34% of 330,000 active; activation, % at 10 µM;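 active = at 10 µM dose, activation of 40% or more, normalized to positive control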
#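 Material: CHO-CHOP cells, stable luciferase reporter of PERK-eIF2a-CHOP signalling; quantity: 500 reporter cells seeded per well; buffer or medium: F12 medium containing 10% fetal bovine serum; compound: one dose, 10 µM in 0.5% DMSO; incubation: 6 h compound treatment, 37 °C; measured by: Steady-Glo luciferase luminescence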
# CHOP inhibitor – inhibitors of CHOP induction in ER stress response; AID 2732; 3.8% of 220,000 active; inhibition, % at 10 µM; CHO-K1 CHOP-promoter luciferase, tunicamycin-induced, 15-18 h;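 active = compounds that reduced the stress-induced luciferase reporter signal by more than about 70% of percent inhibition, limit read from the data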
# GAA850 FXN act – activators of GAA850 frataxin (FXN) promoter; HEK293 lucGAA850 FXN promoter luciferase reporter, 24 h; percent of 10 µM SAHA response; activation, % at 6 µM; 0.56% of 360,000 active;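 active = activation above the average of all compounds screened plus 3 SD, cutoff fixed separately per campaign, cut at about 7.5% in these data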
# UPR XBP1 act – adaptive UPR (XBP1) activation | CHO-XBP1 luciferase reporter, IRE1-XBP1 UPR activation, luminescence; percent of tunicamycin response, DMSO as zero | activation, % at 20 µM | 0.33% of 330,000 active | AID 463104;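 active = versus positive control, 20 µM dose yields 30% or more activation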
#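 Material: CHO cell line with stable XBP1 luciferase reporter; buffer or medium: F12 medium containing 10% fetal bovine serum; compound: single point, 20 µM final compound, 1% DMSO; incubation: 6 h treatment, 37 °C; measured by: glow luminescence from Steady-Glo reagent; evaluation: activation, % of tunicamycin; control set: tunicamycin high, DMSO low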
# CHOP UPR conf – apoptotic UPR (CHOP) activation, confirmed. activation, % at 10 µM. 64% of 1,000 active. shares compounds with CHOP UPR activ. CHO-CHOP cells, CHOP-luciferase reporter luminescence; percent of tunicamycin response, DMSO as zero; in the data active = activation above about 33%
# UPR XBP1 confirm – confirmation of adaptive unfolded protein response (XBP1) activators; shares compounds with UPR XBP1 act; CHO-XBP1 IRE1-XBP1 luciferase reporter, luminescence; activation, % at 20 µM; 63% of 1,000 active; AID 485299;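 active = reporter signal at least 30% of the positive control's activation in two or more of four replicate wells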
# GAA30 FXN cntr – activates GAA30 frataxin promoter, counter-screen for GAA850 activators | shares compounds with GAA850 FXN act | HEK293 lucGAA30 FXN promoter luciferase, 24 h; DMSO = 0%, 5 µM ipriflavone = 100% | activation, % at 6 µM | 66% of 1,900 active;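 active = mean activation above the mean of solvent-only control wells plus 3 SD, cut at about 22% in these data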;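 note: counterscreen of GAA850 promoter hits where activity marks nonselective or luminescence artifacts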
# GAA850 confirm – confirmation of GAA850 frataxin (FXN) promoter activators. shares compounds with GAA850 FXN act. HEK293 lucGAA850 FXN promoter luciferase reporter, 24 h; 100% = activation by SAHA. activation, % at 6 µM. 86% of 1,900 active;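 active = mean activation above a set limit taken from the primary screen, cut at about 8% in these data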
# A number is an active result; 0 = inactive; - = no result shown.
SMILES,CHOP UPR activ,CHOP inhibitor,GAA850 FXN act,UPR XBP1 act,CHOP UPR conf,UPR XBP1 confirm,others
Cc1ccc(CNC(=O)Nc2nnc([C@@H]3C[C@H](O)[C@@H](CO)O3)s2)cc1,-,-,0,-,-,-,
COc1ccc(C(=O)N2CCC2(C)C(=O)O)cc1C(F)(F)F (configuration not stated),-,-,0,-,-,-,
Cc1ccc(F)cc1C(=O)N1CCOCC1c1cc(C(=O)NCc2ccccc2)no1 (configuration not stated),-,-,0,-,-,-,
O=C1C(c2ccccc2)=[N+]([O-])c2ccccc21,67,-,0,0,0,-,
COC(=O)c1cc(=O)n(Cc2ccco2)c(=Nc2ccc(F)c(Cl)c2)s1,55,0,0,0,54,-,
COc1ccc(-c2[nH]n(-c3ccc([N+](=O)[O-])cc3)c(=O)c2C=NCc2ccc(F)cc2)cc1,42,0,0,53,0,0,
COCCCNS(=O)(=O)c1ccc(SC)cc1,0,0,0,0,-,-,
Cc1ccc2nc(NC(=O)c3ccc(-c4nc5ccccc5s4)s3)sc2c1,69,0,0,66,0,89,
O=C(c1ccc(Cl)c(Cl)c1)N1CCC(O)(CN2CCOCC2)CC1,0,0,0,0,-,-,
Cc1cc(N/N=C/c2cccc(Cl)c2)nc(-n2nc(C)cc2C)n1,51,0,0,0,0,-,
CC(=O)Nc1cccc(NC(=O)CSc2ncc(C(=O)Nc3ccc(F)cc3)c(=O)n2C)c1,0,-,0,0,-,-,
COC(=O)c1ccc(-n2c(C)cc(C(=O)CCl)c2C)cc1,502,90,0,74,268,0,
Cc1cc(NC(=O)CSc2nc(C3CC3)nc3sc4c(c23)CCC(C)C4)no1 (configuration not stated),51,-,-,65,0,0,
CCCN1Cc2cccc(C(=O)Nc3ccc(-c4nc5ccccc5[nH]4)cc3)c2C1=O,42,75,0,38,41,0,
COc1ccc(-c2cc(-c3ccccc3)c(C#N)c(S(C)(=O)=O)n2)cc1,103,0,0,45,119,99,
CCOC(=O)c1c(C)[nH]c(C(=O)OCC(O)=C(C#N)c2nc3ccccc3[nH]2)c1C,-,-,0,-,-,-,
CC(C)=NNc1ncnc2nc[nH]c12,-,-,0,-,-,-,
Cc1cc(NC(=O)CSc2nc3cc(Cl)ccc3o2)no1,0,-,0,0,-,-,
COc1cc(/C=C/C(=O)c2ccc([N+](=O)[O-])o2)ccc1O,94,-,12,0,0,-,GAA30 FXN cntr=0;GAA850 confirm=0
CC1CCN(Cc2c(C(=O)N/N=C/c3ccc(C(C)(C)C)cc3)nnn2-c2nonc2N)CC1,202,-,0,178,50,117,
COc1ccc(C(=O)Nc2ccc(N3CCN(Cc4ccccc4)CC3)cc2)cc1,0,0,0,0,-,-,
COc1ccc(NC(=O)c2sc3nc(N4CCOCC4)c4c(c3c2N)CC(C)(C)OC4)c(OC)c1,40,-,0,163,39,172,
CC(C)CNc1ncnc2c1ncn2[C@H]1CN(Cc2ccc3c(c2)OCO3)C[C@@H](CO)O1,-,-,0,-,-,-,
CN(C)c1ccc(CNC(=O)C2Cc3c(-c4ccccc4Oc4ccccc4)ccnc3O2)cc1 (configuration not stated),-,-,0,-,-,-,
COc1ccc2cc1Oc1ccc(cc1)CC1c3c(cc(OC)c4c3Oc3cc5c(cc3O4)CCNC5C2)CCN1C (configuration not stated),41,0,0,52,39,30,
SMILES,CHOP UPR activ,CHOP inhibitor,GAA850 FXN act,UPR XBP1 act,CHOP UPR conf,UPR XBP1 confirm,others
Oc1cc(-c2ccncc2)cc2cccnc12,70,-,0,34,66,0,
CCCCC(=O)N(C)c1c(CC)nc2c(OCC(=O)c3ccc(Cl)cc3Cl)cccn12,-,-,0,-,-,-,
COC(=O)c1ccc(NC(=O)Nc2ccc(F)cc2)cc1,0,0,0,0,-,-,
Oc1ccc(-c2nccc(-c3ccc(Cl)cc3)n2)cc1,0,0,0,0,-,-,
CC(C)OC(=O)c1ccccc1C(=O)c1ccc(N)c([N+](=O)[O-])c1,0,0,0,0,-,-,
Nc1ccc2c(c1)[nH]c(=O)c1cc(N)ccc12,-,-,0,-,-,-,
Cc1nn(-c2ccccc2)nc1C(=O)Nc1cccc(C(=O)NC2CC2)c1,-,-,0,-,-,-,
COc1cccc(N=Nc2ccc(O)c3ncccc23)c1,107,-,9.6,0,86,-,GAA30 FXN cntr=0;GAA850 confirm=0
CN(C)S(=O)(=O)c1ccc(N2CCCC2)c(C(=O)Nc2nc3ccccc3s2)c1,125,0,0,76,0,91,
CN1/C(=C\C(=O)COC(=O)c2ccc(O)c(O)c2)C(C)(C)c2ccccc21,96,0,-,41,81,33,
Oc1ccc(/C=N/N=C/c2ccc(O)c(O)c2)cc1O,67,-,8.2,0,0,-,GAA30 FXN cntr=33;GAA850 confirm=16
CCCCCCCCCCn1c2c(c(=N)c3c1CCC3)CCC2,77,104,0,47,70,44,
CC(C)NC(=O)c1cc(C2CCCCN2C(=O)c2ccc(C(C)C)cc2)on1 (configuration not stated),-,-,0,-,-,-,
CC(=O)NCCNc1nc2cc(-c3ccc(C(=O)N4CCN(C)CC4)cc3)sc2c(=O)n1C,-,-,0,-,-,-,
Cc1cccc2sc(NC(=O)c3cc(S(=O)(=O)N(C)C)ccc3N3CCCC3)nc12,63,0,0,55,47,78,
CCNC(=O)C1(C)CCN(C(=O)c2ccc(N(C)C)cc2)C1 (configuration not stated),-,-,0,-,-,-,
Cc1cc(C(=O)N2CCCC(C)(C(=O)NS(=O)(=O)C3CC3)C2)n(C(C)(C)C)n1 (configuration not stated),-,-,0,-,-,-,
Oc1ccc(/C=N/Nc2nc(N3CCCC3)nc(N3CCCC3)n2)cc1O,257,0,0,67,180,44,
CCNc1ccccc1CP(=O)(c1ccccc1)c1ccccc1O (configuration not stated),186,-,-,0,37,-,
CCOc1ccc(-n2c(C)cc(C(=O)CCl)c2C)cc1,244,0,0,70,621,202,
COc1ccc(N2CC(C)(C)[C@H](CC(=O)Nc3ccccc3)C2=O)cc1,-,-,0,-,-,-,
